Sampled rows, rich in hits. Any-hit rate of the full collection: about 3.2%.
MEKK2 WT-MEK5 = raises or lowers MEK5 binding to wildtype human MEKK2 PB1 domain; 1.1% of 290,000 active; bead flow cytometry, Alexa488-MEK5 binding to MEKK2 WT; actives lie on both sides; Q9Y2U5; binding response (% of control), % at 10 µM; in the data active = binding response below about 67% or above about 130%
MEKK3 PB1 HTS = MEKK3-MEK5 PB1 interaction, increase or decrease; Q99759; bead-based flow cytometry, Alexa488-MEK5 binding to MEKK3; actives lie on both sides; 0 = blocked by unlabeled MEK5, 100 = vehicle; binding response (% of control), % at 10 µM; 1.4% of 290,000 active; AID 1529;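 active = binding response more than 3 SD above or below the average of its plate-row segment, actives on both sides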;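 also: Alexa488 bead fluorescence after subtracting the streptavidin-only scavenger bead signal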
Apaf-1 inh = human Apaf-1 inhibition. O14727. reconstituted apoptosome caspase-3 activity, DEVD-Rh110 fluorescence. inhibition, % at 20 µM. 0.71% of 330,000 active; active = inhibition of at least 40% at 20 µM;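 also: plate controls were DMSO wells for no effect and DEVD-CHO caspase inhibitor wells for full effect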
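System: Apoptosome proteins | Medium: Hepes pH 7.5 with detergent and BSA | Also added: Cytochrome c trigger plus (Z-DEVD)2-Rh110 caspase-3 substrate | Incubation: 30 min compound preincubation, 50 min activation, room temperature | Detection: Rhodamine 110 fluorescence at Ex 480/Em 540 nm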
UBC13 polyUb = human UBC13 polyubiquitination inhibition; P61088; inhibition, % at 20 µM; 0.47% of 330,000 active; AID 485273; UBC13 polyubiquitin chain formation, TR-FRET; in the data active = inhibition above about 45%, passing the limit was not always enough
MEKK2mut PB1 HTS = signal of MEK5 binding to mutant human MEKK2 PB1 domain. bead flow cytometry, Alexa488-MEK5 binding to MEKK2 mutant. 0.35% of 290,000 active. percent response, % at 10 µM; in the data active = percent response above about 24%, passing the limit was not always enough
DSG3 Ab inh = human desmoglein-3 autoantibody binding inhibition; DSG3-coupled beads, scFv-anti-DSG3-GFP binding, flow cytometry; stronger effect = lower value; AID 588358; 0.48% of 310,000 active; P32926; binding (percent of control), % at 10 µM;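 active = binding more than 3 SD below its plate's average and above zero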;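 also: hits lower antibody fragment binding to DSG3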
Target sequence (P32926 whole entry, looked up, the tested form may be a part): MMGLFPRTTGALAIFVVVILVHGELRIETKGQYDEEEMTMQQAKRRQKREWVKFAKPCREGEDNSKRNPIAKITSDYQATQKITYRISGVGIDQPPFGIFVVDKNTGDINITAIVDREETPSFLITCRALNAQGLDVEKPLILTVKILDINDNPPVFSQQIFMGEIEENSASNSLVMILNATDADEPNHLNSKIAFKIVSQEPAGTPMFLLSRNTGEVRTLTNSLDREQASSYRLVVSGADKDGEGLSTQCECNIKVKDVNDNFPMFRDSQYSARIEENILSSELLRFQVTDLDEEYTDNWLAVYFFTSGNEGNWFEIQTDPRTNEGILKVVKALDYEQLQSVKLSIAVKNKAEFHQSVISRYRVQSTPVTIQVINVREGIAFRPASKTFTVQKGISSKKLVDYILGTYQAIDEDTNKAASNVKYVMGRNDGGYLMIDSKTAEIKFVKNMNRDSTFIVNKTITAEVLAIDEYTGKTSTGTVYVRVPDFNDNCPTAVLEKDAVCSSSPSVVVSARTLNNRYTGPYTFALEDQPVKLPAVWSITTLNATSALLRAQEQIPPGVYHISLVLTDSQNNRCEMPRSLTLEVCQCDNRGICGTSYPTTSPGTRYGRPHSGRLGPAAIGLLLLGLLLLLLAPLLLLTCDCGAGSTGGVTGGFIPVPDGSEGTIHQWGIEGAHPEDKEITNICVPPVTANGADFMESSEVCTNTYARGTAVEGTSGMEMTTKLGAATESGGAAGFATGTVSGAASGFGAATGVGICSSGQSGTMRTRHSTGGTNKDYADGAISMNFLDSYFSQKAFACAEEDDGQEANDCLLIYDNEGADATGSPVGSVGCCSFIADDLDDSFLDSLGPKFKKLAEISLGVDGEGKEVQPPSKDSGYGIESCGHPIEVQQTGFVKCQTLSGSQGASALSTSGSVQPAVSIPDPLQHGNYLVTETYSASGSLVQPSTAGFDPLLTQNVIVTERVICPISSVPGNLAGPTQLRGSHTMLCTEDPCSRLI
MEKK2wt confirm = raises or lowers MEK5 binding to wildtype human MEKK2, retest | shares compounds with MEKK3 PB1 HTS | bead flow cytometry, Alexa488-MEK5 binding to MEKK2 WT; actives lie on both sides | binding response (% of control), % at 10 µM | 2.4% of 5,900 active; in the data active = binding response below about 16% or above about 210%; inactive = in between
MEKK2mut confirm = signal of MEK5 binding to mutant human MEKK2, retest. AID 1893. percent response, % at 10 µM. bead flow cytometry, Alexa488-MEK5 binding to MEKK2 mutant. 2% of 5,900 active. shares compounds with MEKK3 PB1 HTS; in the data active = percent response mostly above about 71%, no sharp cut-off; inactive = mostly below about 38%;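 also: higher means compound restores mutant binding toward wildtype level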
MEKK3 confirm = MEKK3-MEK5 PB1 inhibition, single concentration confirmation | AID 1894 | binding response (% of control), % at 10 µM | bead flow cytometry, Alexa488-MEK5 binding to MEKK3; stronger effect = lower value | shares compounds with MEKK3 PB1 HTS | 1.8% of 5,900 active;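 active = binding response below 72% of control, or above a set upper limit, though filed actives all read lower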;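 also: 100% = DMSO only wells and 0% = binding blocked by excess unlabeled MEK5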
Casp3 UBC13 ctr = counter-screen for UBC13 inhibitors: human caspase-3 inhibition. shares compounds with UBC13 polyUb. Recombinant caspase-3, Caspase-Glo 3/7 luminescence, 60 min. inhibition, % at 20 µM. 4% of 1,400 active. AID 488856;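 active = mean inhibition across replicates above about 26%, limit read from the data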;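 also: plate controls were DMSO with caspase-3 for no effect and DMSO wells lacking enzyme for full effect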
UBC13 confirm = human UBC13 polyubiquitin inhibition, confirmed. shares compounds with UBC13 polyUb. AID 488859. inhibition, % at 10 µM. 68% of 1,400 active. UBC13 polyubiquitination, TR-FRET, biochemical; in the data active = inhibition above about 45%
Apaf-1 inh conf = Apaf-1 inhibition, single-dose confirmed. AID 504614. 25% of 1,800 active. reconstituted apoptosome, caspase-3 DEVD-Rh110 fluorescence. inhibition, % at 20 µM. shares compounds with Apaf-1 inh;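 active = mean inhibition of at least 40% at 20 µM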;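 also: plate controls were DMSO wells for no effect and DEVD-CHO caspase inhibitor control wells for full effect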
Rh110 quench = counter-screen for Apaf-1 inhibitors: fluorescence interference; shares compounds with Apaf-1 inh; Rh110 fluorescence interference, quenched caspase reaction; activation (fluorescence interference), % at 20 µM; 1,800 tested, under 10 active; AID 504615;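 active = signal rise of 40% or more at 20 µM, treated as a fluorescence artifact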
Fluor interf inh = counter-screen for Apaf-1 inhibitors: fluorescence interference, dose response; 460 tested, under 10 active; fluorescence interference counterscreen, Apaf-1 assay format; IC50, µM; AID 588538; shares compounds with Apaf-1 inh; call rule not given here
The depositor's hits bear a star; i = inactive; . = no result shown; ! = not active in a repeat; [ ] = remark or other dose.

SMILES	MEKK2 WT-MEK5	MEKK3 PB1 HTS	Apaf-1 inh	UBC13 polyUb	MEKK2mut PB1 HTS	DSG3 Ab inh	MEKK2wt confirm	MEKK2mut confirm	MEKK3 confirm	Casp3 UBC13 ctr	UBC13 confirm	Apaf-1 inh conf	Rh110 quench	others
CC(=O)OC1(c2ccccc2)CCN(C2CCCCC2)CC1C (centres undefined)	101	103	4	5	12	109	.	.	.	.	.	.	.
CCCCCCCSc1cc(OC)c(CCN(C)C)cc1OC	147*	104	56*	50*	28*	111	155	21	100	-3	56*	13	11
CC[C@@H](CO)NC(=O)[C@@H]1C=C2c3cccc4c3c(cn4C)C[C@H]2N(C)C1	38*![inhibitor]	66*![inhibitor]	69*!	-39	7	102	109	7	104	.	.	17	0
NC1CCc2cc(O)c(O)cc2C1 (centres undefined)	.	.	-8	-4	.	.	.	.	.	.	.	.	.
CNc1ccc2nc3ccccc3[n+](C)c2c1	2.0*[inhibitor]	88	89*	i	-5	94	95	6	94	.	.	62*	9	Fluor interf inh=>100
Clc1ccc(COC(Cn2ccnc2)c2ccc(Cl)cc2Cl)cc1 (centres undefined)	103	82	40	50*	6	105	.	.	.	3	20	.	.
CC[C@@H](CO)NC(=O)[C@@H]1C=C2c3cccc4[nH]cc(c34)C[C@H]2N(C)C1	.	.	.	.	.	88	.	.	.	.	.	.	.
O=c1[nH]c2ccccc2n1C1CCN(CCCC(c2ccc(F)cc2)c2ccc(F)cc2)CC1	146*	83	56*	40	31*	105	195	66	109	.	.	14	2
COc1cccc(C)c1NC1=NCCO1	.	.	.	.	.	107	.	.	.	.	.	.	.
O=C1/C(=C\c2ccccc2)C2OCC=C3CN4CCC56c7ccccc7N1C5C2C3CC46 (centres undefined)	106	93	13	3	2	96	.	.	.	.	.	.	.
CNCCC(Oc1ccc(C(F)(F)F)cc1)c1ccccc1 (centres undefined)	139*	114	29	50*	12	112	115	5	102	-6	36	.	.
NC(C(=O)O)c1cc(=O)[nH]o1 (centres undefined)	.	.	-3	-14	.	103	.	.	.	.	.	.	.
COC1/C=C/C=C(\C)Cc2cc(O)c(Cl)c(c2)N(C)C(=O)CC(OC(=O)C(C)C)C2(C)OC2C(C)C2CC1(O)NC(=O)O2 (centres undefined)	.	.	.	.	.	87	.	.	.	.	.	.	.
NC(N)=N/N=C/c1ccc(N(c2ccccc2)c2ccccc2)cc1	235*	114	61*	107*	73*	101	205	63	111	-6	119*	43*	3	Fluor interf inh=>100
C[C@]12CCC3C(CC[C@H]4C[C@@H](O)CC[C@]34C)C1CC[C@@H]2OC(=O)[C@H](N)CCCCN (some centres undefined)	.	.	23	105*	.	122	.	.	.	2	106*	.	.

High-throughput results from PubChem.
